Assays:
Canis familiaris [1] = species: Canis familiaris; experiment: Cardiac slowing index was measured for potency and efficacy; format: functional, Canis lupus familiaris
Procedure, shortened: (§1)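 Triazine tachycardia in conscious dogs: carotid artery and jugular vein catheterized with heparinized saline; 18 h after surgery, triazine vasodilator U20388 12 mg/kg po; about 1 h later, dog in sling with arterial pressure and ECG monitored. Test agent infused iv at 0.8 (mg/kg)/min to 30 mg/kg total. D50 = dose giving 50% of maximal slowing in that animal; ΔHR50 = heart-rate change at D50; CS index = %ΔHR50/D50.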

Canis familiaris [2] = experiment: Myocardial depression in anesthetized, ganglion-blocked dog; Moderate activity.
Canis familiaris [3] = experiment: Dose required to achieve 50 % of maximal cardiac slowing in triazine tachycardia test in conscious dog; format: functional, Canis lupus familiaris; procedure, shortened: as §1
Canis familiaris [4] = species: Canis familiaris; experiment: Relative activity (fraction of the most active compound 24) was determined; format: functional, Canis lupus familiaris
Canis familiaris [5] = species: Canis familiaris; experiment: Percent decrease from initial heart rate (percent delta HR50/HR0 x 100) in dogs; format: functional, Canis lupus familiaris; procedure, shortened: as §1
Canis familiaris [6] = experiment: Change in heart rate at the above D50 dose in conscious dogs; format: functional, Canis lupus familiaris; procedure, shortened: as §1
Canis familiaris [7] = experiment: Evaluated for the myocardial depression rating which is barely observable for the given compound in anesthetized, ganglion-blocked dog
Canis familiaris [8] = experiment: Evaluated for the myocardial depression rating which is none for the given compound in anesthetized, ganglion-blocked dog
Canis familiaris [9] = experiment: Evaluated for the heart rate at dose 0.5 mg/kg in 4 animals by poldine tachycardia test; format: functional, Canis lupus familiaris
Procedure, shortened: (§2)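 Poldine tachycardia: dogs prepared surgically as in the triazine method; poldine methyl sulfate 0.5 mg/kg iv, then 30 min later test agent in increasing doses (0.5/1.0/2.5 mg/kg) at 30-min intervals; read-out is the maximum percent decrease in heart rate at each dose.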

Canis familiaris [10] = experiment: Evaluated for the heart rate at dose 2.5 mg/kg in 4 animals by glucagon-induced tachycardia test; format: functional, Canis lupus familiaris
Canis familiaris [11] = experiment: Myocardial depression rating in anesthetized, ganglion-blocked dog; Weak activity.
Canis familiaris [12] = experiment: Evaluated for the heart rate at dose 1.0 mg/kg in 4 animals by aminophylline-induced sinus tachycardia test; format: functional, Canis lupus familiaris
Canis familiaris [13] = experiment: Evaluated for the heart rate at dose 5.0 mg/kg in 4 animals by aminophylline-induced sinus tachycardia test; format: functional, Canis lupus familiaris
Canis familiaris [14] = experiment: Evaluated for the heart rate at dose 1.0 mg/kg in 4 animals by glucagon-induced tachycardia test; format: functional, Canis lupus familiaris
Canis familiaris [15] = experiment: Evaluated for the heart rate at dose 2.5 mg/kg in 4 animals by aminophylline-induced sinus tachycardia test; format: functional, Canis lupus familiaris
Canis familiaris [16] = experiment: Evaluated for the heart rate at dose 1.0 mg/kg in 4 animals by poldine tachycardia test; format: functional, Canis lupus familiaris; procedure, shortened: as §2
Canis familiaris [17] = experiment: Evaluated for the heart rate at dose 2.5 mg/kg in 4 animals by poldine tachycardia test; format: functional, Canis lupus familiaris; procedure, shortened: as §2
Canis familiaris [18] = experiment: Evaluated for the heart rate at dose 5.0 mg/kg in 4 animals by glucagon-induced tachycardia test; format: functional, Canis lupus familiaris

Structure (SMILES): C=CCCn1cc(SCC/N=C2\CCCN2C)c2ccccc21
- CS index (Canis familiaris [1]): 14.7
- MD (Canis familiaris [2]): 3
- D50 (Canis familiaris [3]): 1.1 mg/kg
- Relative activity (Canis familiaris [4]): 0.46
- Delta HR50 (Canis familiaris [5]): 16.2%
- Delta HR50 (Canis familiaris [6]): -33 beats min-1

Structure (SMILES): C#CCn1cc(CC/N=C2/CCCN2C)c2ccccc21
- CS index (Canis familiaris [1]): 14.9
- MD (Canis familiaris [2]): 3
- D50 (Canis familiaris [3]): 1.5 mg/kg
- Relative activity (Canis familiaris [4]): 0.46
- Delta HR50 (Canis familiaris [5]): 22.3%
- Delta HR50 (Canis familiaris [6]): -47 beats min-1

Structure (SMILES): CN1CCC/C1=N\CCCCSc1c[nH]c2ccccc12
- CS index (Canis familiaris [1]): 10
- MD (Canis familiaris [2]): 3
- D50 (Canis familiaris [3]): 2 mg/kg
- Relative activity (Canis familiaris [4]): 0.31
- Delta HR50 (Canis familiaris [5]): 20%
- Delta HR50 (Canis familiaris [6]): -42 beats min-1

Structure (SMILES): COCCn1cc(SCC/N=C2\CCCN2C)c2ccccc21
- CS index (Canis familiaris [1]): 11.7
- MD (Canis familiaris [2]): 2.5
- D50 (Canis familiaris [3]): 1.5 mg/kg
- Relative activity (Canis familiaris [4]): 0.37
- Delta HR50 (Canis familiaris [5]): 17.6%
- Delta HR50 (Canis familiaris [6]): -33 beats min-1

Structure (SMILES): CCn1cc(SCCCC/N=C2\CCCN2C)c2ccccc21
- CS index (Canis familiaris [1]): 22.8
- MD (Canis familiaris [2]): 3.5
- D50 (Canis familiaris [3]): 0.7 mg/kg
- Relative activity (Canis familiaris [4]): 0.71
- Delta HR50 (Canis familiaris [5]): 16%
- Delta HR50 (Canis familiaris [6]): -33 beats min-1

Structure (SMILES): CCCn1cc(SCC/N=C2\CCCN2C)c2ccccc21
- CS index (Canis familiaris [1]): 16.1
- MD (Canis familiaris [7]): 1
- D50 (Canis familiaris [3]): 1.7 mg/kg
- Relative activity (Canis familiaris [4]): 0.5
- Delta HR50 (Canis familiaris [5]): 27.4%
- Delta HR50 (Canis familiaris [6]): -60 beats min-1

Structure (SMILES): CCn1cc(CC/N=C2/CCCN2C)c2ccccc21
- CS index (Canis familiaris [1]): 25.2
- D50 (Canis familiaris [3]): 0.8 mg/kg
- MD (Canis familiaris [8]): 0
- Relative activity (Canis familiaris [4]): 0.79
- Delta HR50 (Canis familiaris [5]): 20.2%
- Delta HR50 (Canis familiaris [6]): -48 beats min-1

Structure (SMILES): Cc1[nH]c2ccccc2c1SCC/N=C1\CCCCN1C
- CS index (Canis familiaris [1]): 7.1
- MD (Canis familiaris [2]): 3
- D50 (Canis familiaris [3]): 2 mg/kg
- Relative activity (Canis familiaris [4]): 0.22
- Delta HR50 (Canis familiaris [5]): 14.3%
- Delta HR50 (Canis familiaris [6]): -24 beats min-1

Structure (SMILES): CC(C)n1cc(SCC/N=C2\CCCN2C)c2ccccc21
- Max decrease in heart rate (Canis familiaris [9]): 15%
- CS index (Canis familiaris [1]): 19.1
- D50 (Canis familiaris [3]): 1 mg/kg
- Max decrease in heart rate (Canis familiaris [10]): 39%
- MD (Canis familiaris [11]): 2
- Relative activity (Canis familiaris [4]): 0.6
- Max decrease in heart rate (Canis familiaris [12]): 16%
- Delta HR50 (Canis familiaris [5]): 19.1%
- Max decrease in heart rate (Canis familiaris [13]): 47%
- Max decrease in heart rate (Canis familiaris [14]): 23%
- Max decrease in heart rate (Canis familiaris [15]): 33%
- Max decrease in heart rate (Canis familiaris [16]): 38%
- Max decrease in heart rate (Canis familiaris [17]): 55%
- Delta HR50 (Canis familiaris [6]): -31 beats min-1

Structure (SMILES): CN1CCC/C1=N/CCCSc1c[nH]c2ccccc12
- CS index (Canis familiaris [1]): 5.4
- MD (Canis familiaris [2]): 3
- D50 (Canis familiaris [3]): 3.8 mg/kg
- Relative activity (Canis familiaris [4]): 0.17
- Delta HR50 (Canis familiaris [5]): 20.4%
- Delta HR50 (Canis familiaris [6]): -46 beats min-1

Structure (SMILES): Cc1[nH]c2ccc(Cl)cc2c1SCC/N=C1\CCCN1C
- CS index (Canis familiaris [1]): 7.5
- MD (Canis familiaris [2]): 3
- D50 (Canis familiaris [3]): 2.3 mg/kg
- Relative activity (Canis familiaris [4]): 0.23
- Delta HR50 (Canis familiaris [5]): 17.2%
- Delta HR50 (Canis familiaris [6]): -33 beats min-1

Structure (SMILES): CN1CCC/C1=N\CCSc1cn(C2C=CCCC2)c2ccccc12 (stereo unspecified)
- CS index (Canis familiaris [1]): 10.9
- MD (Canis familiaris [2]): 3.5
- D50 (Canis familiaris [3]): 1.9 mg/kg
- Relative activity (Canis familiaris [4]): 0.34
- Delta HR50 (Canis familiaris [5]): 20.8%
- Delta HR50 (Canis familiaris [6]): -52 beats min-1

Structure (SMILES): CN1CCN=C1NCCCCSc1c[nH]c2ccccc12
- CS index (Canis familiaris [1]): 0.8
- D50 (Canis familiaris [3]): 12.6 mg/kg
- MD (Canis familiaris [8]): 0
- Relative activity (Canis familiaris [4]): 0.03
- Delta HR50 (Canis familiaris [5]): 10.5%
- Delta HR50 (Canis familiaris [6]): -27 beats min-1

Structure (SMILES): Cc1c(SCC/N=C2\CCCN2C)c2ccccc2n1C
- CS index (Canis familiaris [1]): 13.9
- MD (Canis familiaris [2]): 3.5
- D50 (Canis familiaris [3]): 0.9 mg/kg
- Relative activity (Canis familiaris [4]): 0.43
- Delta HR50 (Canis familiaris [5]): 12.5%
- Delta HR50 (Canis familiaris [6]): -21 beats min-1

Structure (SMILES): CN1CCCC1=NCCCCc1c[nH]c2ccccc12
- CS index (Canis familiaris [1]): 3.1
- D50 (Canis familiaris [3]): 6.1 mg/kg
- MD (Canis familiaris [8]): 0
- Relative activity (Canis familiaris [4]): 0.11
- Delta HR50 (Canis familiaris [5]): 19%
- Delta HR50 (Canis familiaris [6]): -50 beats min-1

Structure (SMILES): CN1CCC/C1=N\CCSc1cn(C2CCCC2)c2ccccc12
- CS index (Canis familiaris [1]): 7.8
- MD (Canis familiaris [2]): 3
- D50 (Canis familiaris [3]): 2.7 mg/kg
- Relative activity (Canis familiaris [4]): 0.24
- Delta HR50 (Canis familiaris [5]): 21%
- Delta HR50 (Canis familiaris [6]): -40 beats min-1

Structure (SMILES): CN1CCC/C1=N\CCSc1c[nH]c2ccccc12
- Max decrease in heart rate (Canis familiaris [9]): 9%
- CS index (Canis familiaris [1]): 8.2
- MD (Canis familiaris [2]): 3
- D50 (Canis familiaris [3]): 2.5 mg/kg
- Max decrease in heart rate (Canis familiaris [10]): 20%
- Relative activity (Canis familiaris [4]): 0.26
- Max decrease in heart rate (Canis familiaris [12]): 10%
- Delta HR50 (Canis familiaris [5]): 20.4%
- Max decrease in heart rate (Canis familiaris [13]): 39%
- Max decrease in heart rate (Canis familiaris [14]): 6%
- Max decrease in heart rate (Canis familiaris [15]): 22%
- Max decrease in heart rate (Canis familiaris [16]): 22%
- Max decrease in heart rate (Canis familiaris [17]): 33%
- Max decrease in heart rate (Canis familiaris [18]): 28%
- Delta HR50 (Canis familiaris [6]): -40 beats min-1

Structure (SMILES): CN1CCC/C1=N\CCC1CNc2ccccc21 (stereo unspecified)
- CS index (Canis familiaris [1]): 3.5
- MD (Canis familiaris [7]): 1
- D50 (Canis familiaris [3]): 3.5 mg/kg
- Relative activity (Canis familiaris [4]): 0.13
- Delta HR50 (Canis familiaris [5]): 12.2%
- Delta HR50 (Canis familiaris [6]): -27 beats min-1

Structure (SMILES): CC(CSc1c[nH]c2ccccc12)/N=C1\CCCN1C (stereo unspecified)
- CS index (Canis familiaris [1]): 8.9
- MD (Canis familiaris [2]): 3.5
- D50 (Canis familiaris [3]): 2.7 mg/kg
- Relative activity (Canis familiaris [4]): 0.28
- Delta HR50 (Canis familiaris [5]): 24%
- Delta HR50 (Canis familiaris [6]): -46 beats min-1
